# Source: PubChem
# Arbovirus inh – antivirals against arbovirus infection; arbovirus infection cell-based antiviral screen; inhibition, % at 10 µM; 200,000 tested, 0.37% active; AID 1251; in the data active = inhibition above about 30%
# L major viab – reduces viability of Leishmania major promastigotes. resazurin fluorescence viability. inhibition, % at 10 µM. 200,000 tested, 9% active. AID 1063;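 note: promastigotes grown with compound for 44 hours at 28 °C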
# PKD1 kinase inh – blocks activity of human protein kinase D1. Q15139. PKD1 kinase fluorescence polarization assay. inhibition, % (test concentration not listed). 200,000 tested, 0.056% active. AID 797
# Target sequence (Q15139 whole entry, looked up): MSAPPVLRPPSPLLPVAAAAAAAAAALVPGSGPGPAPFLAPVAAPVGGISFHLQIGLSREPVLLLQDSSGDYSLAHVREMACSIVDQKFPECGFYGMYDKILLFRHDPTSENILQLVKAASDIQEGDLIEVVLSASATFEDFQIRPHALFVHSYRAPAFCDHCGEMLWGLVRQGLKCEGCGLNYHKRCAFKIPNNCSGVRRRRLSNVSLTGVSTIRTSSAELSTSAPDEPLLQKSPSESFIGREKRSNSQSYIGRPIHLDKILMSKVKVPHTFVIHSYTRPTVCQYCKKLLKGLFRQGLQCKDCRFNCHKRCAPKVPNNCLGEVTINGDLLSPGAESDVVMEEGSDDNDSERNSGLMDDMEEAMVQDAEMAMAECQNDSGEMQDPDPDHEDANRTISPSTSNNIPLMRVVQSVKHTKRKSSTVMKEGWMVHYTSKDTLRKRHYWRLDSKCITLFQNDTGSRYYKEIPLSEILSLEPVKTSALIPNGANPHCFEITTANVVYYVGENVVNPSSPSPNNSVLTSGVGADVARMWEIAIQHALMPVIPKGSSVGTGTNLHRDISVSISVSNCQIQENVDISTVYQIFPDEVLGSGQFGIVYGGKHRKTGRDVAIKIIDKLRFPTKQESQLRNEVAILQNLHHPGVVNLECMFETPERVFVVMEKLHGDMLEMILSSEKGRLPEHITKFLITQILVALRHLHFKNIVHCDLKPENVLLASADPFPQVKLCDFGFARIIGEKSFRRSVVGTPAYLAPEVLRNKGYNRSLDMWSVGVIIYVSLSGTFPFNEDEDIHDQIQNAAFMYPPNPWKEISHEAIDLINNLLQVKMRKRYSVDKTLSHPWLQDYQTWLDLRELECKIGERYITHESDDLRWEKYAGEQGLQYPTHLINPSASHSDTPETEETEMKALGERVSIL
# Rad51 HR inh – Rad51 (human) homologous recombination inhibition; Q06609; hRad51 DNA strand exchange, fluorescence dequenching; inhibition, % at 10 µM; 200,000 tested, 0.085% active; AID 1385;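 active = inhibition above 40% at the single screening dose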;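 note: 0% = DMSO control wells and 100% = blanks with heterologous ssDNA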
#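 Material: hRad51 filaments on single-stranded DNA; Reagent: Donor/quencher-labelled 47-bp dsDNA substrate; Compound: 10 µM final, single point; Schedule: 37 °C 15-min filament assembly, 30-min compound preincubation, 15-min exchange; Technique: FRET fluorescence, excitation 485 nm, emission 520 nm; Benchmarks: control wells and blank wells on each plate.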
# Wee1 stabilizer – inhibitors of human Wee1 degradation; 220,000 tested, 1.2% active; P30291; reporter increase, % at 5 µM; AID 1321; HeLa Luc-Wee1K328M stability, luciferase luminescence; 100% = proteasome inhibitor MG132 effect;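 active = activation above the mean of all tested compounds plus 3 SD, set per screening run, cut at about 8.8% in these data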;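 note: cells exposed to compound for 20 h before luminescence read; 0% = DMSO alone and 100% = MG132 at 30 µM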
# CHOP inh – inhibitors of CHOP induction in ER stress response; 220,000 tested, 3.8% active; CHO-K1 CHOP-promoter luciferase, tunicamycin-induced, 15-18 h; inhibition, % at 10 µM;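 active = compounds that reduced the stress-induced luciferase reporter signal by more than about 70% of percent inhibition, limit read from the data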;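 note: 0% = tunicamycin plus vehicle and 100% = wells without tunicamycin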
# Starred values were filed as active, the others as inactive; x = not tested or not shown. Sampled rows, rich in hits. Any-hit rate of the full collection: about 12%. Cut-off read from the data, not from the text of the source, unless noted: active = inhibition above about 50%; inactive = the rest.
SMILES,Arbovirus inh,L major viab,PKD1 kinase inh,Rad51 HR inh,Wee1 stabilizer,CHOP inh
COc1ccc(C(=O)NCC(=O)N=Nc2c(O)n(Cc3ccccc3)c3ccccc23)cc1OC,-7.7,20.9,-12.3,-2.0,-1.8,9.5
CN(C)S(=O)(=O)c1ccc(Cl)c(NC(=O)COC(=O)c2ccc3c(c2)NC(=O)CS3)c1,x,x,x,-16.7,-0.9,20.2
COc1ccc(/C=C/C(=O)c2ccc(C)c([N+](=O)[O-])c2)cc1O,-34.6,100.0*,0.1,3.5,-3.1,-3.3
COc1cc(/C=N/N2CCN(C3c4ccccc4-c4ccccc43)CC2)cc(OC)c1O,-3.2,-3.3,-13.5,-0.6,-1.0,55.5
CC1(C)CC(=O)C2=C(C1)OC1=C(C(=O)CC(C)(C)C1)C2c1ccc(O)c([N+](=O)[O-])c1,0.4,4.3,-12.2,16.0,-0.8,24.8
COc1cccc(NC(=S)N2CCN(Cc3ccccc3)CC2)c1,-0.5,11.2,4.2,-1.9,-0.3,7.3
CC1CCC(C(C)C)C(OCC(O)CNC(C)(C)C)C1 (stereo unspecified),-3.3,23.9,-1.9,6.4,-3.2,62.9
C/C(CC(=O)Nc1ccc(Cl)c(Cl)c1)=N\NC(N)=S,-24.4,62.3*,-6.8,-1.5,-0.7,-16.9
CC(=O)N(Cc1c(C)nn(-c2ccccc2)c1Cl)c1ccc(Cl)cc1,-5.4,17.4,-0.1,7.9,0.8,2.1
CSC(=CC(=O)c1ccccc1)SC,0.2,85.3*,20.4,-0.7,1.3,10.8
Cc1ccc(S(=O)(=O)N(C)c2ccc(C(=O)Nc3c(C)n(C)n(-c4ccccc4)c3=O)cc2)cc1,0.3,1.4,-4.2,x,3.9,30.0
O=C(N/N=C/c1ccc(Br)o1)/C(=C/c1ccc([N+](=O)[O-])cc1)NC(=O)c1ccccc1,-2.0,56.8*,4.0,1.5,-0.5,-13.4
Cc1cc(/C=C(\C#N)C(=O)NCc2ccco2)c(C)n1C1CCCC1,6.1,72.0*,-0.2,-5.4,-0.7,44.6
COc1ccccc1OCCCCOc1ccccc1C(C)=O,14.1,-0.2,3.0,x,0.3,49.9
COc1cccc(C(=O)OCC(=O)Nc2cc(C)c(C)cc2[N+](=O)[O-])c1,9.9,2.1,-6.3,-3.8,-1.4,18.5
Cc1ccccc1Cn1c(C(=O)OC(C)C)cc2c1ccn2C,-3.1,30.5,-0.2,-4.5,-0.8,51.2
C/C(=N/NS(=O)(=O)c1ccc(C)cc1)c1cccc(NC(=O)c2cccc(Cl)c2)c1,2.4,9.4,-7.6,2.0,0.2,40.0
O=C(CCC1CCCC1)NCCCN1CCOCC1,2.3,67.1*,3.9,10.4,-0.4,24.1
CCOC(=O)c1c(NC(=O)CN2C(=O)NC(C)(c3ccccc3)C2=O)sc(C)c1C (stereo unspecified),-21.6,70.0*,1.6,-5.7,-1.4,32.3
C/C(N)=C(/C#N)C(=O)COC(=O)Cc1coc2cc(C)ccc12,1.4,-6.0,-7.4,1.6,2.0,-17.9
CC(=O)Nc1ccc(C(=O)OCC(=O)c2cccc([N+](=O)[O-])c2)cc1,-0.3,-7.8,-3.2,-14.6,-0.9,4.4
COc1cc(/C=C/C(=O)c2ccc(O)cc2)ccc1OCC#N,-32.1,98.5*,1.8,-12.6,-0.3,-202.8
O=C(c1cnn2c(C(F)(F)F)cc(-c3ccc4c(c3)OCO4)nc12)N1CCCC1,-5.4,76.6*,-10.2,-0.1,-1.9,18.9
Cc1ccc(S(=O)(=O)Nc2cc(C(C(=O)OC(C)C)C(=O)C(F)(F)F)c(O)c3ccccc23)c(C)c1 (stereo unspecified),-19.0,92.0*,-6.5,5.8,0.2,64.5
CCOC(=O)C1(CC2CCCCO2)CCN(Cc2nccn2-c2cccc(C)c2)CC1 (stereo unspecified),13.9,52.5*,0.6,-50.8,3.0,0.0
SMILES,Arbovirus inh,L major viab,PKD1 kinase inh,Rad51 HR inh,Wee1 stabilizer,CHOP inh
O=C(O)c1ccccc1N/N=C/c1cc(Br)cc(Br)c1O,x,x,x,9.7,0.2,-6.5
Cc1ccc(NC(=O)CN2C(=O)/C(=C3\SC(=S)N(C4CCS(=O)(=O)C4)C3=O)c3ccccc32)cc1 (stereo unspecified),17.5,90.6*,-7.3,-9.5,0.9,-22.7
CCOc1cc(CNCCN2CCOCC2)ccc1OCc1ccccc1Cl,-31.0,98.2*,-3.1,4.3,-4.1,-7.6
COc1ccc2c(c1)[nH]c1c(N3CCSCC3)ncnc12,x,x,x,-18.4,1.2,31.8
COc1cccc(-n2c(CN3CCN(c4cccc(C)c4)C(C)C3)nc3ccc([N+](=O)[O-])cc3c2=O)c1 (stereo unspecified),5.0,65.9*,-2.9,1.9,-1.3,22.2
COc1ccc(C(=O)/C=C/c2ccc(O)cc2)c(O)c1CC=C(C)C,-40.5,6.9,-4.1,-4.8,1.6,79.0*
CCCCOC(=O)C1=C(C)Nc2nnnn2C1c1ccc(OC)c(OC)c1OC (stereo unspecified),-5.3,94.0*,-6.2,3.0,-2.1,16.4
Cn1c(CC(=O)Nc2ccccc2)c(Sc2ccccc2)c2ccccc21,-13.8,-3.7,-0.3,x,1.3,47.6
O=C(Nc1nccs1)c1cccc(N2C(=O)c3cccc4c([N+](=O)[O-])ccc(c34)C2=O)c1,-35.7,73.0*,-0.9,x,0.8,-33.0
CCCC(=O)NC(c1ccccc1Cl)c1c(O)ccc2ccccc12 (stereo unspecified),5.5,100.3*,-15.7,0.4,-1.2,14.5
S=C(NCC1CCCO1)Nc1ccc(Nc2ccccc2)cc1 (stereo unspecified),5.9,14.9,5.4,-13.6,-2.5,-5.7
O=C(N/N=C1\CCCc2ccccc21)c1ccc([N+](=O)[O-])cc1Cl,3.1,93.6*,3.2,-3.1,-3.7,5.9
N=c1c2c(n(Cc3ccc(Cl)c(Cl)c3)c3c1CCC3)CCCC2,3.5,100.2*,9.7,-1.7,-0.6,49.8
CCN(Cc1ccncc1)Cc1cn[nH]c1-c1ccc(OC)cc1F,8.3,27.1,7.6,6.8,2.4,-1.6
CCOc1ccc(N2C(=O)Nc3ccccc3C2(O)C(=O)N2CCN(c3ccccn3)CC2)cc1 (stereo unspecified),-2.8,9.9,0.1,1.8,-0.7,12.3
O=C(c1ccc([N+](=O)[O-])cc1)N1CCSC1c1cccc(Cl)c1 (stereo unspecified),-7.5,51.5*,-4.6,24.1,0.5,27.9
COc1cc(CNC2CCCCCCC2)cc(Br)c1OCC#N,-20.8,75.1*,-10.2,3.8,-2.3,-3.4
CCOCCCNC(=O)C1CCN(S(=O)(=O)N(CC(C)C)CC(C)C)CC1,0.2,-1.4,-5.7,5.6,1.3,-3.4
CC1CN(CCCOc2ccccc2[N+](=O)[O-])CC(C)O1 (stereo unspecified),4.0,90.2*,9.9,-5.1,-0.9,7.2
O=S(=O)(c1cnc(Cl)c(Cl)c1)N1CCN(c2ncccn2)CC1,x,x,x,4.6,-0.6,-32.2
COCc1cc(=O)[nH]c(Nc2nc(C)c3ccccc3n2)n1,-24.7,78.7*,-3.3,4.3,0.8,15.5
CCn1c(COc2cc(C)ccc2C(C)C)nnc1SCC(=O)Nc1nccs1,3.1,6.2,1.9,-8.5,10.6*,23.0
O=[N+]([O-])c1ccccc1/C=N/n1c(C2CCCCC2)n[nH]c1=S,-12.4,-4.6,17.6,4.5,0.1,52.2
O=C(NC(=S)Nn1cnc2c(cnn2-c2ccccc2)c1=O)c1ccc(Cl)cc1,-2.4,-11.7,0.0,-1.1,-1.6,4.0
CCOC(=O)c1sc(NC(=S)NC(=O)c2ccccc2)c(C(=O)OCC)c1C,-9.7,29.6,3.5,x,2.0,77.1*
